According to ChEMBL document CHEMBL5724801, “EUbOPEN Chemogenomics Library - Multiplex” (2024):
“And” between values parts separate entries of the source, which are not always exact repeats. Identical values can stand only once.

Test system: HEK-293T
Experiment: Multiplex assay against HEK293T
Type: toxicity, cell-based
Conditions: human
Procedure, shortened: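 On a CQ1 microscope at 37°C and 5% CO2, live cells were imaged after compound addition. They had been stained at seeding with Hoechst33342, BioTracker Green Microtubule Cytoskeleton Dye, MitoTracker Red and Annexin V Alexa Fluor 680. CellPathfinder machine-learning gating assigned cells to Hoechst high-intensity objects or normal cells, normal cells to healthy, pyknosed or fragmented nuclei, and pyknosed cells to mitotic or apoptotic. Tubulin, mitochondrial-mass and membrane-permeability phenotypes are per cents of healthy-nucleus cells.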

[1] = 12 h, 1 µM, compound concentration 1 uM
[2] = 12 h, 10 µM, compound concentration 10 uM
[3] = 24 h, 1 µM, compound concentration 1 uM
[4] = 24 h, 10 µM, compound concentration 10 uM
[5] = 48 h, 1 µM, compound concentration 1 uM
[6] = 48 h, 10 µM, compound concentration 10 uM

With `Cc1cccc(NC(=O)CN2CCC(c3ccccn3)CC2)c1.Cl.Cl` the “Population Apoptotic (%)” value [1] was 34% and 46%, the “Population Fragmented Nuclei (%)” value [1] was 7% and 5% and the “Population Healthy Nuclei (%)” value [1] was 76% and 82%. The “Population Hoechst High Intensity Objects (%)” value [1] was 5% and 3%, the “Population Membrane Permeable-Phenotype (%)” value [1] was 0% and the “Population Mitochondria Different-Phenotype (%)” value [1] was 54%. For the same molecule, the “Population Mitotic Cells (%)” value [1] was 65% and 53%, the “Population Normal (%)” value [1] was 94% and 96% and the “Population Pyknosed Nuclei (%)” value [1] was 15% and 11%. The “Population Tubulin-Different-Phenotype (%)” value [1] was 33% and 22%, the “Total Cell Count” value [1] was 348 and 277 and the “Population Apoptotic (%)” value [2] was 61% and 43%. For the same molecule, the “Population Fragmented Nuclei (%)” value [2] was 6% and 10%, the “Population Healthy Nuclei (%)” value [2] was 71% and 70% and the “Population Hoechst High Intensity Objects (%)” value [2] was 9% and 14%. The “Population Membrane Permeable-Phenotype (%)” value [2] was 0%, the “Population Mitochondria Different-Phenotype (%)” value [2] was 63% and 79% and the “Population Mitotic Cells (%)” value [2] was 38% and 56%. The “Population Normal (%)” value [2] was 90% and 85%, the “Population Pyknosed Nuclei (%)” value [2] was 21% and 18% and the “Population Tubulin-Different-Phenotype (%)” value [2] was 50% and 35%. The “Total Cell Count” value [2] was 291 and 273, the “Population Apoptotic (%)” value [3] was 32% and 45% and the “Population Fragmented Nuclei (%)” value [3] was 8% and 10%. The “Population Healthy Nuclei (%)” value [3] was 81% and 79%, the “Population Hoechst High Intensity Objects (%)” value [3] was 3% and 4% and the “Population Membrane Permeable-Phenotype (%)” value [3] was 0%. The “Population Mitochondria Different-Phenotype (%)” value [3] was 30% and 44%, the “Population Mitotic Cells (%)” value [3] was 67% and 54% and the “Population Normal (%)” value [3] was 96% and 95%. The “Population Pyknosed Nuclei (%)” value [3] was 9% and 10%, the “Population Tubulin-Different-Phenotype (%)” value [3] was 22% and 18% and the “Total Cell Count” value [3] was 451 and 339. For the same molecule, the “Population Apoptotic (%)” value [4] was 59% and 50%, the “Population Fragmented Nuclei (%)” value [4] was 8% and 11% and the “Population Healthy Nuclei (%)” value [4] was 74% and 75%. For the same molecule, the “Population Hoechst High Intensity Objects (%)” value [4] was 7%, the “Population Membrane Permeable-Phenotype (%)” value [4] was 0% and the “Population Mitochondria Different-Phenotype (%)” value [4] was 60% and 64%. For the same molecule, the “Population Mitotic Cells (%)” value [4] was 40% and 50%, the “Population Normal (%)” value [4] was 92% and the “Population Pyknosed Nuclei (%)” value [4] was 17% and 13%. The “Population Tubulin-Different-Phenotype (%)” value [4] was 38% and 26%, the “Total Cell Count” value [4] was 350 and 348 and the “Population Apoptotic (%)” value [5] was 30% and 46%. For the same molecule, the “Population Fragmented Nuclei (%)” value [5] was 13% and 8%, the “Population Healthy Nuclei (%)” value [5] was 76% and 83% and the “Population Hoechst High Intensity Objects (%)” value [5] was 2% and 4%. For the same molecule, the “Population Membrane Permeable-Phenotype (%)” value [5] was 0%, the “Population Mitochondria Different-Phenotype (%)” value [5] was 25% and 24% and the “Population Mitotic Cells (%)” value [5] was 69% and 53%. For the same molecule, the “Population Normal (%)” value [5] was 97% and 95%, the “Population Pyknosed Nuclei (%)” value [5] was 9% and 8% and the “Population Tubulin-Different-Phenotype (%)” value [5] was 21% and 13%. For the same molecule, the “Total Cell Count” value [5] was 688 and 524, the “Population Apoptotic (%)” value [6] was 46% and 48% and the “Population Fragmented Nuclei (%)” value [6] was 13% and 16%. The “Population Healthy Nuclei (%)” value [6] was 75% and 76%, the “Population Hoechst High Intensity Objects (%)” value [6] was 4% and 2% and the “Population Membrane Permeable-Phenotype (%)” value [6] was 0%. For the same molecule, the “Population Mitochondria Different-Phenotype (%)” value [6] was 45% and 37%, the “Population Mitotic Cells (%)” value [6] was 53% and 51% and the “Population Normal (%)” value [6] was 95% and 97%. The “Population Pyknosed Nuclei (%)” value [6] was 10% and 7%, the “Population Tubulin-Different-Phenotype (%)” value [6] was 26% and 20% and the “Total Cell Count” value [6] was 515 and 544.
